Source: ChEMBL document CHEMBL2440007, “Design, synthesis and biological evaluation of N2,N4-disubstituted-1,1,3-trioxo-2H,4H-pyrrolo[1,2-b][1,2,4,6]thiatriazine derivatives as HIV-1 NNRTIs” (Bioorg Med Chem, 2013)

Legend:
[1] = Selectivity index, ratio of CC50 for human MT4 cells to EC50 for HIV-2 ROD infected in human MT4 cells; format: toxicity, cell-based; conditions: read-out: Ratio CC50/EC50
In short: (§1)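 Ratio CC50/EC50. Both values come from MTT viability of MT-4 cells read 5 days after infection with HIV-1 IIIB or HIV-2 ROD, or after mock infection for CC50.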

[2] = tested on: Human immunodeficiency virus 2; experiment: Antiviral activity against HIV2 ROD infected in human MT4 cells assessed as protection against viral-induced cytotoxicity after 5 days by MTT assay; format: functional, organism-based; conditions: Human immunodeficiency virus 2, ISOLATE ROD, MT4, 120 h
In short: (§2)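 MT-4 cells were infected with HIV-1 IIIB or HIV-2 ROD stock at 100–300 CCID50 and exposed to serial fivefold compound dilutions, with untreated virus-infected and mock-infected controls. Cell viability was read by MTT after 5 days.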

[3] = Selectivity index, ratio of CC50 for human MT4 cells to EC50 for HIV-1 3B infected in human MT4 cells; format: toxicity, cell-based; conditions: read-out: Ratio CC50/EC50; in short: as §1
[4] = Cytotoxicity against human MT4 cells after 5 days by MTT assay; format: cell-based
In short: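 Mock-infected MT-4 cells (6 × 10⁵ cells/mL) were exposed to serial fivefold compound dilutions. Viability was measured by MTT after 5 days.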

[5] = tested on: Human immunodeficiency virus 1; experiment: Antiviral activity against HIV1 3B infected in human MT4 cells assessed as protection against viral-induced cytotoxicity after 5 days by MTT assay; format: functional, organism-based; conditions: Human immunodeficiency virus 1, 3B, MT4, 120 h; in short: as §2
[6] = biological target: Human immunodeficiency virus type 1 reverse transcriptase (Human immunodeficiency virus 1, UniProt Q72547); experiment: Inhibition of HIV1 reverse transcriptase assessed as inhibition of biotinylated dUTP incorporation after 1 hr by ELISA
In short: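 Kit-based colorimetric ELISA. HIV-1 RT was incubated with template and DIG-dUTP, biotin-dUTP and dTTP, with or without inhibitor, for 1 h at 37 °C. Product was captured on streptavidin plates for 1 h at 37 °C, then anti-DIG-POD for 1 h at 37 °C, and ABTS was developed at 25 °C. A405 was read and percent inhibition calculated.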

[7] = tested on: Human immunodeficiency virus 1; experiment: Antiviral activity against HIV1; format: functional, organism-based

| IC50 [6] [µM] | EC50 [7] [µM] | SMILES | selectivity ratio [1] | EC50 [2] [µM] | selectivity ratio [3] | CC50 at 120 h [4] [µM] | EC50 [5] [µM] |
| --- | --- | --- | --- | --- | --- | --- | --- |
| – | – | Cc1ccc(CN2C(=O)N(Cc3ccccc3)S(=O)(=O)n3cccc32)cc1 | < 1 | > 241 | < 1 | 241 | > 241 |
| – | – | N#Cc1ccccc1CN1C(=O)N(Cc2cccc(Cl)c2)S(=O)(=O)n2cccc21 | 1 | > 293 | > 33 | > 293 | 8.9 |
| – | – | O=C1N(Cc2ccc(Cl)cc2Cl)c2cccn2S(=O)(=O)N1Cc1cccc(Br)c1 | 1 | > 243 | – | > 243 | > 243 |
| – | – | O=C1N(Cc2ccccc2Br)c2cccn2S(=O)(=O)N1Cc1ccccc1 | < 1 | > 226 | 8 | 226 | 30 |
| – | – | O=C1N(Cc2ccc(Cl)cc2Cl)c2cccn2S(=O)(=O)N1Cc1ccccc1 | < 1 | > 273 | < 1 | 218 | > 218 |
| – | – | O=C1N(Cc2ccccc2)c2cccn2S(=O)(=O)N1Cc1cccc(F)c1 | 1 | > 324 | 6 | 288 | 52 |
| – | – | O=C1N(Cc2cccc(Cl)c2)c2cccn2S(=O)(=O)N1Cc1ccccc1 | < 1 | > 239 | 5 | 196 | 40 |
| 56.9 | – | N#Cc1ccccc1CN1C(=O)N(Cc2ccccc2)S(=O)(=O)n2cccc21 | 1 | > 318 | > 63 | > 318 | 5.1 |
| – | 0.01 | O=C1N(Cc2ccccc2Cl)c2cscc2S(=O)(=O)N1Cc1ccccc1 | – | – | > 119 | > 119 | – |
| – | – | O=C1N(Cc2ccccc2Cl)c2cccn2S(=O)(=O)N1Cc1cccc(Br)c1 | 1 | > 260 | > 14 | > 260 | 18 |
| – | – | O=C1N(Cc2ccccc2Cl)c2cccn2S(=O)(=O)N1Cc1cccc(F)c1 | < 1 | > 262 | 21 | 231 | 11 |
| – | – | O=C1N(C/C=C/c2ccccc2)c2cccn2S(=O)(=O)N1Cc1ccccc1 | 1 | > 318 | – | > 318 | > 318 |
| – | > 300 | Cn1ncc2c1S(=O)(=O)N(Cc1ccccc1)C(=O)N2Cc1ccccc1Cl | – | – | – | – | – |
| – | – | C=CCN1C(=O)N(Cc2ccccc2)S(=O)(=O)n2cccc21 | < 1 | > 802 | > 1 | > 802 | > 802 |
| – | – | O=C1N(Cc2ccc(Cl)cc2Cl)c2cccn2S(=O)(=O)N1Cc1cccc(F)c1 | 1 | > 275 | < 1 | 249 | > 249 |
| – | – | O=C1N(Cc2ccccc2Cl)c2cccn2S(=O)(=O)N1Cc1ccccc1 | 1 | > 311 | 12 | 291 | 23 |

| IC50 [6] [µM] | EC50 [7] [µM] | SMILES | selectivity ratio [1] | EC50 [2] [µM] | selectivity ratio [3] | CC50 at 120 h [4] [µM] | EC50 [5] [µM] |
| --- | --- | --- | --- | --- | --- | --- | --- |
| – | – | N#CCN1C(=O)N(Cc2cccc(F)c2)S(=O)(=O)n2cccc21 | < 1 | > 187 | 5 | 172 | 34 |
| – | – | Cc1ccnc2c1NC(=O)c1cccnc1N2C1CC1 [NEVIRAPINE] | – | – | – | > 15 | – |
| – | – | O=C1N(Cc2ccccc2)c2cccn2S(=O)(=O)N1Cc1ccccc1 | < 1 | > 267 | 5 | 196 | 43 |
| 58.3 | – | N#Cc1ccccc1CN1C(=O)N(Cc2cccc(F)c2)S(=O)(=O)n2cccc21 | 1 | > 305 | > 55 | > 305 | 5.6 |
| – | – | O=C1N(Cc2cccc(Cl)c2)c2cccn2S(=O)(=O)N1Cc1cccc(F)c1 | < 1 | > 212 | 29 | 208 | 7.2 |
| – | – | O=C1N(Cc2ccc(Cl)cc2Cl)c2cccn2S(=O)(=O)N1Cc1cccc(Cl)c1 | 1 | > 265 | < 1 | 251 | > 251 |
| – | > 20 | Cn1ncc2c1N(Cc1ccccc1Cl)S(=O)(=O)N(Cc1ccccc1)C2=O | – | – | – | – | – |
| – | – | O=C1N(Cc2ccc(F)cc2)c2cccn2S(=O)(=O)N1Cc1ccccc1 | < 1 | > 150 | < 1 | 150 | > 190 |
| – | – | N#CCN1C(=O)N(Cc2ccccc2)S(=O)(=O)n2cccc21 | < 1 | > 180 | < 1 | 180 | > 187 |
| – | – | Nc1ccn([C@@H]2CS[C@H](CO)O2)c(=O)n1 [LAMIVUDINE] | > 15 | 5.9 | > 47 | > 87 | 1.8 |
| – | – | N#Cc1cccc(CN2C(=O)N(Cc3ccccc3)S(=O)(=O)n3cccc32)c1 | 1 | > 318 | > 49 | > 318 | 6.5 |
| – | – | Nc1ccn([C@H]2CC[C@@H](CO)O2)c(=O)n1 [ZALCITABINE] | – | – | > 68 | > 95 | – |
| – | – | N#CCN1C(=O)N(Cc2ccccc2)S(=O)(=O)c2cscc21 | – | – | 559 | 503 | – |
| – | – | O=C1N(Cc2ccccc2Br)c2cccn2S(=O)(=O)N1Cc1cccc(F)c1 | 1 | > 269 | > 9 | > 269 | 29 |
| – | – | CC(C)=CCN1C(=O)N(Cc2ccccc2)S(=O)(=O)n2cccc21 | < 1 | > 226 | 9 | 226 | 25 |
